The source of these data is ChEMBL document CHEMBL1122723, “Potential antitumor agents: synthesis and biological properties of aliphatic amino acid 9-hydroxyellipticinium derivatives” (1984).

The test system of one assay is Escherichia coli. Nature of the assay: Compound was evaluated for the effective dose, as compared to controls against Escherichia coli BL 101. To be noted: read-out: ED50 (the source's name). The assay is classed as functional. The procedure, abridged:
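Bacteriostatic test on E. coli BL 101, a quaternary-ammonium-sensitive strain, and on Salmonella typhimurium TA 98. Inocula from master plates were grown overnight at 37 °C and diluted 1000-fold in the same medium. Cultures were shaken at 37 °C, with drugs added after 2 h of growth at graded concentrations. Growth was followed by turbidity at 650 nm. ED50 is the dose halving growth rate versus controls, from a regression of % inhibition on log dose.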

The subject of another assay is Salmonella typhimurium. Nature of the assay: Compound was evaluated for the effective dose, as compared to controls against Salmonella typhimurium TA98. To be noted: read-out: ED50 (the source's name).
The next assay has as its system Nucleic Acid. The assay is described as follows: Apparent binding constant (Kapp) for calf thymus DNA was measured by competition with ethidium bromide. In kind it is nucleic-acid assay. To be noted: Bos taurus. An outline of the steps:
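Calf thymus DNA binding measured by ethidium bromide competition in 0.2 M Tris-HCl buffer, pH 7.40. Apparent binding constants were derived from Scatchard plots.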

In a further assay the test system is L1210. The assay is described as follows: Dose that reduces the L1210 leukemia cell growth in vitro by 50% after 48 hr as compared to controls. In kind it is functional. The settings on record: Mus musculus, L1210, 48 h; read-out: ID50 (the source's name). An outline of the steps:
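L1210 leukemia cells were grown in vitro with graded drug doses for 48 h. ID50 is the dose that reduces cell growth by 50% versus controls, read from a regression line of % growth inhibition against log dose. 50% inhibition corresponds to a twofold increase in generation time.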

The test system of assay [1] is Mus musculus. The assay is described as follows: Compound tested in vivo for highest […] administered intraperitoneally that reduces the L1210 leukemia cell growth. In kind it is functional. An outline of the steps: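 Highest nonlethal dose (LD0) found for each compound after one intraperitoneal injection into DBA/2 mice.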
Assay [2] relates to Mus musculus. Nature of the assay: Percent Increase in life span (ILS) over controls (10e5 L1210 leukemia cells) at LD0/2 by ip administration of the drug into mouse (single injection 2 hr after cell grafting). The assay is classed as functional. The procedure, abridged:
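DBA/2 mice were inoculated with 10⁵ L1210 cells and then given one intraperitoneal dose at LD0/2, the LD0 being the highest nonlethal single ip dose. Life span was compared with untreated controls as ILS = (T − C)/C × 100. ILS > 25% was counted as a significant antitumor effect.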

Each structure is given as a SMILES string.

In the case of `Cc1c2cc[n+](C)cc2c(C)c2c1[nH]c1ccc(O)c(/N=C(/C(=O)O)C(C)C)c12`, the EC50 in the assay on Escherichia coli is 180 nM; in the assay with Salmonella typhimurium, 1650 nM. The K app with Nucleic Acid was determined as 210000 M⁻¹. In addition, the IC50 in the assay with L1210 was 310 nM. The compound also displayed an LD0 with Mus musculus [1] of 15 mg/kg. The same compound yielded an ILS in the assay with Mus musculus [2] of 31.5.

Consider `Cc1c2cc[n+](C)cc2c(C)c2c1[nH]c1ccccc12`, for which the K app in the assay with Nucleic Acid came out at 230000 M⁻¹. In the assay with Mus musculus [1], this compound yielded an LD0 of 12.5 mg/kg. In the assay on Mus musculus [2], the ILS turned out to be 22.

For the compound `Cc1c2cc[n+](C)cc2c(C)c2c1[nH]c1ccc(O)c(/N=C(\CC(C)C)C(=O)O)c12`, the results for the EC50 in the assay on Escherichia coli and in the assay on Salmonella typhimurium were 760 nM and 2350 nM, respectively. Moreover, in the assay on Nucleic Acid, the K app was 260000 M⁻¹. The IC50 in the assay on L1210 came out at 280 nM. Besides, the LD0 with Mus musculus [1] is 10 mg/kg. In addition, in the assay on Mus musculus [2], the ILS is listed as 35.

With `Cc1c2cc[n+](C)cc2c(C)c2c1[nH]c1ccc(O)cc12` [ELLIPTINIUM], the EC50 in the assay with Escherichia coli came out at 3550 nM. Also, the K app in the assay with Nucleic Acid amounted to 1.3e+06 M⁻¹. The IC50 in the assay on L1210 was found to be 50 nM. In the assay on Mus musculus [1], this compound showed an LD0 of 5 mg/kg. In the assay on Mus musculus [2], the ILS turned out to be 53.

In the case of `Cc1c2cc[n+](C)cc2c(C)c2c1[nH]c1ccc(O)c(/N=C/C(=O)O)c12`, the EC50 was found to be 3150 nM in the assay with Escherichia coli and 100000 nM with Salmonella typhimurium. Further, the K app with Nucleic Acid came to 80000 M⁻¹. In addition, the IC50 with L1210 is 540 nM. In the assay on Mus musculus [1], this compound yielded an LD0 of 20 mg/kg. The compound also returned an ILS with Mus musculus [2] of 0.

In the case of `C/C(=N\c1c(O)ccc2[nH]c3c(C)c4cc[n+](C)cc4c(C)c3c12)C(=O)O`, the EC50 in the assay with Escherichia coli amounted to 1950 nM; with Salmonella typhimurium, 50300 nM. Moreover, the K app in the assay on Nucleic Acid was found to be 470000 M⁻¹. The IC50 with L1210 amounted to 200 nM. The same compound displayed an LD0 with Mus musculus [1] of 20 mg/kg. In the assay with Mus musculus [2], this compound returned an ILS of 23.
